Measured values from ChEMBL document CHEMBL4765486, “Novel Nonsecosteroidal Vitamin D Receptor Modulator Combined with Gemcitabine Enhances Pancreatic Cancer Therapy through Remodeling of the Tumor Microenvironment” (J Med Chem, 2021).
Calls of active or inactive are those of the source. Unless noted, the calls are words filed in the database; no cut-off is given here.

Experiments:
[1] = target: T1, Vitamin D3 receptor (Homo sapiens) (UniProt P11473); assay: Binding affinity to VDR (unknown origin) at 1 uM by fluorescence polarization assay relative to calcipotriol; conditions: filed as agonist
T1 sequence (whole entry): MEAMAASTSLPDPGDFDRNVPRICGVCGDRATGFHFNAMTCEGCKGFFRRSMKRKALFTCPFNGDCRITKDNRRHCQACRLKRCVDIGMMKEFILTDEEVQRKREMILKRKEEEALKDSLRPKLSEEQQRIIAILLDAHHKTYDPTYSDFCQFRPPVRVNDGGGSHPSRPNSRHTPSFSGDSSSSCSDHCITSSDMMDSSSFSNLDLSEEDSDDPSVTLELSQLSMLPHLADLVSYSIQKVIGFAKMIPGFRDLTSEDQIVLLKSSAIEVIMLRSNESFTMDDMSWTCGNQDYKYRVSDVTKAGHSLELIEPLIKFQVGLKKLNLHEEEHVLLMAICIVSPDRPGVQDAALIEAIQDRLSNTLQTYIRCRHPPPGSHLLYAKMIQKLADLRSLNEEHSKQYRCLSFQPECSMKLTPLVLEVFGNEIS
Outline: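 PolarScreen VDR competitor fluorescence polarization assay with compounds at 1 μM in triplicate. Read-out used 535 nm excitation and 590 nm emission filters.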

[2] = Cytotoxicity against rat LTC-14 cells assessed as reduction in cell proliferation incubated for 24 hrs by MTT assay; type: cell-based; conditions: LTC-14, 24 h
LTC-14 [3] = assay: Inhibition of rat LTC-14 cell activation assessed decrease in TGF-beta1 induced Colla1 mRNA expression at 0.5 uM incubated for 24 hrs by q-PCR analysis; type: functional
Outline: (§1)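 Immortalized rat PSC line LTC-14, about 1×10^5 cells per well, was grown 24 h at 37 °C in 5% CO2. Cells then received compound (0.5 μM) plus TGF-β1 for 24 h; TGF-β1 is stated as 0.5 ng/mL in the text and 5 ng/mL in the methods. Col1a1 and Acta2 mRNA were measured by RT-qPCR. Mean ± SD versus TGF-β1 alone.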

LTC-14 [4] = assay: Inhibition of rat LTC-14 cells activation assessed decrease in TGF-beta1 induced Acta2 mRNA expression at 0.5 uM incubated for 24 hrs by q-PCR analysis; type: functional, cell-based; outline: as §1
LTC-14 [5] = assay: Inhibition of rat LTC-14 cells activation assessed decrease in TGF-beta1 induced collagen 1 protein expression at 0.5 uM incubated for 24 hrs by Western blot analysis; type: functional, cell-based
Outline: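 LTC-14 cells were treated for 24 h with compound (0.5 μM) plus TGF-β1 (0.5 ng/mL in the text, 5 ng/mL in the methods). Lysates were run on 10% SDS-PAGE, transferred to PVDF and probed with rabbit anti-collagen I, with β-actin as reference. Bands were quantified by densitometry versus TGF-β1 alone.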

LTC-14 [6] = assay: Inhibition of rat LTC-14 cells interaction with DSL-6A/C1 cells in conditioned media assessed as inhibition of PDGF-A protein expression at 0.5 uM measured after 24 hrs by Western blot analysis; type: functional, cell-based
Outline: (§2)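 LTC-14 cells were treated for 24 h with DSL-6A/C1 conditioned medium plus compound (0.5 μM). Proteins were separated on 10% SDS-PAGE, transferred to PVDF and probed with rabbit anti-PDGF-A or anti-POSTN, with β-actin as loading reference.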

LTC-14 [7] = assay: Inhibition of rat LTC-14 cells interaction with DSL-6A/C1 cells in conditioned media assessed as inhibition of POSTN protein expression at 0.5 uM measured after 24 hrs by Western blot analysis; type: functional, cell-based; outline: as §2
LTC-14 [8] = assay: Inhibition of rat LTC-14 cells activation assessed as inhibition of PDGFA mRNA expression at 0.5 uM treated under conditioned media of DSL-6A/C1 cells for 24 hrs by q-PCR analysis; type: functional, cell-based
Outline: (§3)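 LTC-14 PSCs were exposed for 24 h to conditioned medium from rat DSL-6A/C1 cancer cells containing compound at 0.5 μM. Pdgfa, Pdgfb, Fgf2, Hgf and Periodin mRNA were quantified by RT-qPCR. Three repeats, mean ± SD versus CM alone.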

LTC-14 [9] = assay: Inhibition of rat LTC-14 cells activation assessed as inhibition of PDGFB mRNA expression at 0.5 uM treated under conditioned media of DSL-6A/C1 cells for 24 hrs by q-PCR analysis; type: functional, cell-based; outline: as §3
LTC-14 [10] = assay: Inhibition of rat LTC-14 cells activation assessed as inhibition of Fgf mRNA expression at 0.5 uM treated under conditioned media of DSL-6A/C1 cells for 24 hrs by q-PCR analysis; type: functional, cell-based; outline: as §3
LTC-14 [11] = assay: Inhibition of rat LTC-14 cells activation assessed as inhibition of Hgf mRNA expression at 0.5 uM treated under conditioned media of DSL-6A/C1 cells for 24 hrs by q-PCR analysis; type: functional, cell-based; outline: as §3
LTC-14 [12] = assay: Inhibition of rat LTC-14 cells activation assessed as inhibition of Periodin-mRNA expression at 0.5 uM treated under conditioned media of DSL-6A/C1 cells for 24 hrs by q-PCR analysis; type: functional, cell-based; outline: as §3
[13] = Cytotoxicity against rat DSL-6A/C1 cells assessed as reduction in cell proliferation at 0.5 uM incubated for 24 hrs by MTT assay; type: cell-based; conditions: dsl-6a/c1, 24 h
Vitamin D3 receptor = target: T2, Vitamin D3 receptor (Homo sapiens, UniProt P11473); assay: Binding affinity to VDR (unknown origin) by fluorescence polarization assay
T2 sequence (P11473 whole entry): T1 sequence (whole entry)
Outline: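 Competitive VDR binding was measured by PolarScreen fluorescence polarization, in triplicate.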

DSL-6A/C1 [14] = assay: Antiproliferative activity against rat DSL-6A/C1 cells assessed as reduction in cell viability at 0.5 uM incubated for 24 hrs compound treated LTC-14-CM cells by MTT assay; type: functional, cell-based
Outline: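 LTC-14 PSCs were pretreated with compound for 24 h. Their collected supernatant was used to culture DSL-6A/C1 cells, and proliferation was read by MTT: 4 h incubation with MTT (5 mg/mL stock), absorbance at 570 nm. Run in triplicate, compared with untreated PSC-CM.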

DSL-6A/C1 [15] = assay: Antiproliferative activity against rat DSL-6A/C1 cells assessed as reduction in cell viability at 0.5 uM treated with conditioned media of LTC-14 cells for 24 hrs by MTT assay; type: functional, cell-based
Outline: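 Rat pancreatic cancer DSL-6A/C1 cells were cultured in supernatant from LTC-14 PSCs (PSC-CM) with compound added at 0.5 μM for 24 h. Viability was then read by MTT: 4 h incubation with MTT (5 mg/mL stock), absorbance at 570 nm. Run in triplicate, compared with PSC-CM alone.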

LTC-14 [16] = assay: Inhibition of rat LTC-14 cells activation assessed as reduction in ECM deposition resulting in doxorubicin accumulation in PSC spheres pretreated with compounds followed by doxorubicin addition by laser confocal microscopy analysis; type: functional, cell-based
Outline: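 LTC-14 cells were grown in 3D culture to form PSC spheres and treated with compounds. Fluorescent doxorubicin was then added, and its penetration into the spheres was imaged by laser confocal microscopy. Three repeats, versus untreated control.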

[17] = target: T1, Vitamin D3 receptor (Homo sapiens); assay: Agonist activity at VDR (unknown origin) expressed in HEK293 cells co-transfected with pGL4.27-SPP3-Luc and CMV-hRXRalpha and pCMX-Renilla plasmids after 24 hrs by dual luciferase reporter gene assay; type: cell-based; conditions: filed as agonist, dose 0.0001-1 µM
Outline: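 HEK293 cells in 48-well plates were transfected per well with 40 ng TK-Spp×3-LUC reporter, 20 ng pCMX-Renilla, 30 ng pENTER-CMV-hRXRα and 100 ng pCMX-VDR using Lipofectamine 2000. Compounds were added 8 h post-transfection, and dual-luciferase activity was read 24 h later. Firefly signal was normalised to Renilla. The experiment was run three times.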

DSL-6A/C1 [18] = assay: Potentiation of gemcitabine-induced antitumor activity against luciferase-tagged rat DSL-6A/C1 cells and GFP-tagged LTC-14 cells co-inoculated in orthotropic xenograft BALB/c nude mouse model of pancreatic cancer assessed as reduction in tumor volume at 500 ug/kg, ip administered once every 3 days for 12 days coadministered with gemcitabine at 100 mg/kg and measured after 3 days post last dose by IVIS optical imaging analysis; type: functional, organism-based; conditions: dose 500.0 µg/kg, time 12.0 day
Outline: (§4)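 DSL-6A/C1-luci and LTC-14-GFP cells were co-inoculated orthotopically into the pancreas of nude mice, n=5 per group. Treatment began 7 days after grafting (methods) or 14 days (text). Gemcitabine 100 mg/kg ip every 3 days, alone or with compound 500 μg/kg or calcipotriol 60 μg/kg in ethanol/polyoxyethylene castor oil/saline (1:1:18), for 12 days. Tumour growth was followed by bioluminescence imaging.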

Mus musculus [19] = assay: Inhibition of GFP-tagged rat LTC-14 cells activation in BALB/c nude mouse xenografted along with luciferase-tagged DSL-6A/C1-Luc cells assessed as reduction in alpha-smooth muscle actin expression in tumor at 500 ug/kg, ip administered once every 3 days for 12 days coadministered with gemcitabine at 100 mg/kg by DAPI staining based laser confocal scanning microscopy; type: functional, organism-based; conditions: dose 500.0 µg/kg, time 12.0 day
Outline: (§5)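 Tumours were taken from orthotopic co-inoculated nude mice given gemcitabine 100 mg/kg plus compound (500 μg/kg) or calcipotriol (60 μg/kg) ip for 12 days. Sections were fixed in 4% PFA, permeabilised with 0.5% Triton X-100 and blocked in 5% BSA. They were incubated with anti-α-SMA overnight at 4 °C, then an Alexa Fluor 594 secondary for 1 h at 37 °C, DAPI-counterstained and imaged by confocal microscopy.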

DSL-6A/C1 [20] = conditions: Rattus norvegicus, dose 100.0 mg/kg, time 12.0 day
Mus musculus [21] = assay: Inhibition of GFP-tagged rat LTC-14 cells activation in BALB/c nude mouse xenografted along with luciferase-tagged DSL-6A/C1-Luc cells assessed as reduction in alpha-smooth muscle actin expression in tumor at 60 ug/kg, ip administered once every 3 days for 12 days coadministered with gemcitabine at 100 mg/kg and measured after 3 days post last dose and by DAPI staining based laser confocal scanning microscopy; type: functional, organism-based; conditions: dose 60.0 µg/kg, time 12.0 day; outline: as §5
DSL-6A/C1 [22] = assay: Potentiation of gemcitabine-induced antitumor activity against rat DSL-6A/C1-Luc cells and LTC-14-GFP cells co-inoculated in orthotropic xenograft BALB/c nude mouse model of pancreatic cancer assessed as reduction in tumor volume at 60 ug/kg, ip administered once every 3 days for 12 days coadministered with gemcitabine at 100 mg/kg and measured after 3 days post last dose by IVIS optical imaging analysis; type: functional, organism-based; conditions: dose 60.0 µg/kg, time 12.0 day; outline: as §4

SMILES | RBA [1] [%] | IC50 [2] [nM] | inhibition (LTC-14 [3]) | inhibition (LTC-14 [4]) | inhibition (LTC-14 [5]) | inhibition (LTC-14 [6]) | inhibition (LTC-14 [7]) | inhibition (LTC-14 [8]) | inhibition (LTC-14 [9]) | inhibition (LTC-14 [10]) | inhibition (LTC-14 [11]) | inhibition (LTC-14 [12]) | Activity [13] | IC50 (Vitamin D3 receptor) [nM] | Activity (DSL-6A/C1 [14]) | Activity (DSL-6A/C1 [15]) | inhibition (LTC-14 [16]) | Activity [17] | TGI (DSL-6A/C1 [18]) | inhibition (Mus musculus [19]) | further results
CCn1cc(C(CC)(CC)c2ccc(OCC(C)O)c(C)c2)cc1C(=O)NCC(O)CO (centres undefined) | 86 | > 10000 | Active | Active | Active | Active | Active | Active | Active | Active | Active | Active | Non-Toxic | 81.6 | Active | inactive | Active | Dose-dependent effect | Active | Active | –
Nc1ccn([C@@H]2O[C@H](CO)[C@@H](O)C2(F)F)c(=O)n1 | – | – | – | – | – | – | – | – | – | – | – | – | – | – | – | – | – | – | – | – | TGI (DSL-6A/C1 [20]): inactive
CCN(CC)CCCNC(=O)c1ccc(C(CC)(CC)c2ccc(OCCC(C)(C)O)c(C)c2)n1CC | 85 | > 10000 | Active | Active | Active | Active | Active | Active | Active | Active | Active | Active | Non-Toxic | 92.5 | Active | inactive | Active | Dose-dependent effect | Active | Active | –
C=C1/C(=C/C=C2\CCC[C@]3(C)[C@@H]([C@H](C)/C=C/[C@@H](O)C4CC4)CC[C@@H]23)C[C@@H](O)C[C@@H]1O | – | > 10000 | Active | Active | Active | – | – | – | – | – | – | – | Non-Toxic | – | – | – | – | Dose-dependent effect | – | – | inhibition (Mus musculus [21]): Active; Activity (DSL-6A/C1 [22]): Active
